Test results: PMC8837702 (Archives of toxicology, 2021)
Read-outs that look alike come from different tables or passages of the source. Each block holds one compound with its values, some of them ahead of it.

Tests used:
[1] = molecular target: T1, recombinant human NAT2 (Homo sapiens, UniProt P11245); test: Recombinant human NAT2; assay type: biochemical; conditions: for inhibition of human NAT2: at concentrations up to 2 mM
T1 sequence (P11245 1-290): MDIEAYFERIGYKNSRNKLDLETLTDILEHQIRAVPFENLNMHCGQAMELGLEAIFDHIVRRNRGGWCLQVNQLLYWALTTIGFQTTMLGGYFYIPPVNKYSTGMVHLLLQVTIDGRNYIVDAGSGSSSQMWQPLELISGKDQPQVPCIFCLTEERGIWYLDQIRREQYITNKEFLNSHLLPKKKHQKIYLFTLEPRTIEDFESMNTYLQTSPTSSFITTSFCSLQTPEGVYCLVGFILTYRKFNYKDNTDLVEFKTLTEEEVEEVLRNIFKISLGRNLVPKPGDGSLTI
Summary of the method: (§1)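 Lysates of S. pombe stably expressing recombinant human NAT1 (10 μM PABA) or NAT2 (10 μM SMZ) were run with 100 μM acetyl-CoA over a test-compound concentration series. Substrate and N-acetylated product were separated and measured by HPLC. IC50 came from nonlinear regression, reported as mean ± SEM (n=3).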

[2] = molecular target: T2, NAT1 (Homo sapiens, UniProt P18440); test: Recombinant human NAT1; assay type: biochemical; conditions: for fold less potent than compound 10 towards recombinant human NAT1: in vitro IC50 comparison; for IC50 NAT2/IC50 NAT1: ratio; for IC50 NAT2/IC50 NAT1 / fold lower IC50 for NAT1 versus NAT2: PABA (NAT1) vs SMZ (NAT2)
T2 sequence (P18440 1-290): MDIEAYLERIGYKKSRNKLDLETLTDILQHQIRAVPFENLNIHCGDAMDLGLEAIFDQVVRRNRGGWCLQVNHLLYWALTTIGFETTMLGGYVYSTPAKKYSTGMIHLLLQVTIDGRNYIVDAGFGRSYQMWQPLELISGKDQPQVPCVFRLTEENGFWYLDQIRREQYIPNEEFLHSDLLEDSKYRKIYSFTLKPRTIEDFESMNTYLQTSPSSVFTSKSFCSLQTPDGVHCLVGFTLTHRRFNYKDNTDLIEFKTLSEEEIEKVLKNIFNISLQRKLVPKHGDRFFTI
Summary of the method: as §1

[3] = tested on: MDA-MB-231 cells; test: CytoSelect cell invasion assay, MDA-MB-231; assay type: cell-based, human; conditions: 24 hr, 0, 31.25, 62.5, 125 μM
Summary of the method: (§2)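 CytoSelect 24-well colorimetric invasion assay: 300,000 cells were seeded and allowed to invade toward medium containing 10% FBS for 24 hr with test compound present. Invasion was expressed as a percentage of the DMSO vehicle control. Mean ± SEM (n=3).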

[4] = tested on: MCF-10A cells; test: AlamarBlue cell viability and proliferation, MCF-10A; assay type: cell-based, human
Summary of the method: (§3)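 Cells were seeded in 96-well plates and left 24 hr. They were then treated with test compound (0–250 μM) in their own medium for up to 144 hr: MEBM with supplements for MCF-10A, DMEM with 10% FBS for MDA-MB-231. AlamarBlue (1/10 culture volume) was added 1 hr before each time point at 37°C, then fluorescence read (ex 570, em 580 nm). Mean ± SEM (n=4).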

[5] = tested on: endogenous NAT1 in MDA-MB-231 cells; test: N-acetylation capacity in MDA-MB-231 cells; assay type: cell-based, human; conditions: 10 μM ABP or PABA, 4 hr
Summary of the method: (§4)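 Cells grown in DMEM with 10% FBS, penicillin and streptomycin at 37°C, 5% CO2, were taken to confluence. They were then exposed for 4 hr at 37°C to medium with 10 μM ABP or PABA and test compound. Collected medium was acidified with 1/10 volume 1 M acetic acid and spun at 13,000 g for 10 min. The supernatant was analysed by HPLC for N-acetyl products; n=3, mean ± SEM.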

[6] = molecular target: T2, NAT1; assay type: biochemical; conditions: ABP as substrate
Summary of the method: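 Recombinant human NAT1 or NAT2 expressed in Schizosaccharomyces pombe, assayed in yeast lysate with 10 μM ABP, 100 μM acetyl-CoA and test compound at 0–200 μM. Substrate and N-acetylated product were separated and quantified by HPLC. The value is the mean ± SD of 3 experiments, with IC50 for each isozyme from nonlinear regression.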

[7] = molecular target: T2, NAT1; test: PABA N-acetylation in situ in cryopreserved human hepatocytes; assay type: cell-based
Summary of the method: (§5)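 Cultured cryopreserved human hepatocytes from five donors, all of intermediate NAT2 acetylator genotype, were incubated for 24 hr with 50 μM PABA or SMZ plus varying test-compound concentrations. Parent substrates and N-acetylated metabolites were separated and quantified by HPLC. Each point is the mean ± SEM over the 5 samples.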

[8] = tested on: NAT2; test: SMZ N-acetylation in situ in cryopreserved human hepatocytes; assay type: cell-based; conditions: 50 μM SMZ, 24 hr, concentrations up to 200 μM
Summary of the method: as §5

[9] = tested on: MDA-MB-231 cells; test: AlamarBlue cell viability and proliferation, MDA-MB-231; assay type: cell-based, human
Summary of the method: as §3

[10] = molecular target: T3, human NAT1 expressed in CHO cells (Homo sapiens, UniProt P18440); test: N-acetylation in situ in UV5 CHO cells expressing human NAT1 and CYP1A1; assay type: cell-based
T3 sequence (P18440 1-290): T2 sequence (P18440 1-290)
Summary of the method: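 UV5 CHO cells (nucleotide excision repair-deficient, XPD mutant) stably transfected with human CYP1A1 and NAT1*4 were plated 24 hr beforehand. Medium was then replaced with α-MEM containing 10 μM PABA or ABP plus test compound. After 2 hr, medium was sampled and N-acetylation quantified by HPLC. Mean ± SD of 3 experiments; IC50 by nonlinear regression.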

[11] = tested on: endogenous NAT1 in MCF-7 cells; test: N-acetylation capacity in MCF-7 cells; assay type: cell-based, human; conditions: 10 μM ABP or PABA, 4 hr
Summary of the method: as §4

[12] = tested on: MCF-7 cells; test: CytoSelect cell invasion assay, MCF-7; assay type: cell-based, human; conditions: 24 hr, 0, 31.25, 62.5, 125 μM
Summary of the method: as §2

[13] = tested on: human NAT1; test: Reversibility of NAT1 inhibition in primary hepatocytes; assay type: cell-based; conditions: 100 or 200 μM for 1 hr, removed, then 10 μM PABA for 5 hr
[14] = tested on: NAT1; conditions: cited from earlier work; for IC50: read-out: IC50 NAT1
[15] = read-out: IC50 for NAT1, in vitro, recombinant in yeast, 10 μM PABA, 100 μM AcCoA, Mean ± SEM (n=3)

Compound: O=C1NC(=S)S/C1=C/c1cc(I)c(O)c(I)c1 [(5E)-[5-(4-hydroxy-3,5-diiodobenzylidene)-2-thioxo-1,3-thiazolidin-4-one]
fold more selective for NAT1 than NAT2 [14]: 25 fold
IC50 [14]: 0.732 µM

Compound: O=C1NC(=S)S/C1=C\c1ccccc1O [(Z)-5-(2-hydroxybenzylidene)-2-thioxothiazolidin-4-one]
IC50 [14]: 101 µM

Compound: O=C1c2ccccc2C(=O)c2c1ccc(O)c2O [Analog 3 (Alizarin), 1,2-dihydroxyanthraquinone]
IC50 [1]: 98.6 ± 9.4 µM
IC50 [7]: 70 ± 1.4 µM
IC50 [2]: 0.886 ± 0.0895 µM
fold lower IC50 for NAT1 versus NAT2 ([2]; in vitro): over 100 fold
IC50 NAT2/IC50 NAT1 [2]: 113

Second part, led by results:

inhibition of human NAT2 [1]: No inhibition
fold less potent than compound 10 towards recombinant human NAT1 [2]: over 100 fold
IC50 NAT2/IC50 NAT1 [2]: >11.7
IC50 [2, 15]: 171 ± 4.7 µM
Compound: 1-(9,10-dihydro-8-hydroxy-9,10-dioxo-1-anthracenyl)4-ethyl ester [Analog 1]

fold lower IC50 for NAT1 versus NAT2, ABP N-acetylation [6]: over 50 fold
IC50 ([7]; read-out: IC50, PABA N-acetylation in cryopreserved human hepatocytes, 50 μM PABA, 24 hr, 5 hepatocyte samples of intermediate NAT2 acetylator genotype): 158 ± 22 µM
inhibition of SMZ N-acetylation in cryopreserved human hepatocytes [8]: no inhibition
IC50 ([9]; read-out: IC50 for cell proliferation, MDA-MB-231, 72 hr): 32 µM
fold lower IC50 for NAT1 versus NAT2 ([2]; in vitro): over 100 fold
IC50 NAT2/IC50 NAT1 [2]: 110
IC50 [2, 15]: 0.75 ± 0.2 µM
IC50 ([10]; read-out: in situ IC50, ABP N-acetylation in CHO cells, ABP as substrate): 81.6 ± 4.4 µM
IC50 ([10]; read-out: in situ IC50, PABA N-acetylation in CHO cells, PABA as substrate): 118 ± 5 µM
Compound: 9,10-dihydro-9,10-dioxo-1,2-anthracenediyl diethyl ester [Compound 10]
cell invasion/migration, MDA-MB-231 [3]: dose-dependent inhibition
cell proliferation, MCF-10A ([4]; non-tumorigenic cell line, later time points): a decrease in cell proliferation was observed
IC50 ([4]; read-out: IC50 for cell proliferation, MCF-10A, 72 hr): 113 µM
N-acetylation of PABA and ABP in MDA-MB-231 [5]: inhibited
cell viability, MDA-MB-231 ([9]; 4-48 hr, 0-250 μM): did not decrease cell viability
cell proliferation, MDA-MB-231 ([9]; 72 and 144 hr): dose-dependent decrease
N-acetylation of PABA and ABP in MCF-7 [11]: inhibited
cell invasion/migration, MCF-7 [12]: dose-dependent inhibition
reversibility of inhibition of PABA N-acetylation [13]: reversible

inhibition of human NAT2 [1]: No inhibition
fold less potent than compound 10 towards recombinant human NAT1 [2]: over 100 fold
IC50 NAT2/IC50 NAT1 [2]: >21.3
IC50 [2, 15]: 94 ± 6.8 µM
Compound: 9,10-dihydro-9,10-dioxo-1,8-anthracenediyl diethyl ester [Analog 2]
